Active and inactive are the calls of the source.
How the values were obtained:
[1] = Positive allosteric modulator activity at GPR68 E160K mutant transfected in human HEK293T cells assessed as proton-mediated calcium release at 10 uM incubated for 10 mins by Fluo-4 Direct calcium dye based FLIPR assay (reference value: 1.38 +/- 0.01 %); details: HEK-293T, condition central nervous system disease
[2] = Positive allosteric modulator activity at GPR68 R189L mutant transfected in human HEK293T cells assessed as proton-mediated calcium release at 10 uM incubated for 10 mins by Fluo-4 Direct calcium dye based FLIPR assay (reference value: 1.42 +/- 0.01 %); details: HEK-293T, condition central nervous system disease
[3] = Positive allosteric modulator activity at GPR68 E160K mutant transfected in human HEK293T cells assessed as proton-mediated calcium release at 10 uM incubated for 10 mins by Fluo-4 Direct calcium dye based FLIPR assay (reference value: 6.79 +/- 0.02); assay type: cell-based; details: HEK-293T
[4] = Positive allosteric modulator activity at GPR68 R189M mutant transfected in human HEK293T cells assessed as proton-mediated calcium release at 10 uM incubated for 10 mins by Fluo-4 Direct calcium dye based FLIPR assay (reference value: 6.77 +/- 0.01); assay type: cell-based; details: HEK-293T
[5] = Positive allosteric modulator activity at GPR68 H269F mutant transfected in human HEK293T cells assessed as proton-mediated calcium release at 10 uM incubated for 10 mins by Fluo-4 Direct calcium dye based FLIPR assay (reference value: 6.44 +/- 0.02); assay type: cell-based; details: HEK-293T
[6] = Positive allosteric modulator activity at GPR68 E160A mutant expressed in human HEK293T cells assessed as cAMP production in presence of H+ proton by Split-luciferase based luminescence counter analysis (reference value: 6.6+/-0.3 %); details: HEK-293T, condition central nervous system disease
Summary of the method: (§1)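 Proton concentration-response of GPR68 (wild type or E160A/K/Q, R189L/M, H269F mutants) in transiently transfected HEK293-T cells. Read-out: GloSensor cAMP, with luciferin loading 90 min at 37°C at pH 8.4. Run with and without increasing modulator concentrations; 20 min at room temperature before luminescence. Proton KA fixed to the proton EC50 without modulator. KB, τA, α, β fitted globally with an operational allosteric model. n=4.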

[7] = Positive allosteric modulator activity at GPR68 E160K mutant expressed in human HEK293T cells assessed as cAMP production in presence of H+ proton by Split-luciferase based luminescence counter analysis (reference value: 24.6+/-2.7 %); details: HEK-293T, condition central nervous system disease; summary of the method: as §1
[8] = Positive allosteric modulator activity at GPR68 E160Q mutant expressed in human HEK293T cells assessed as cAMP production in presence of H+ proton by Split-luciferase based luminescence counter analysis (reference value: 17.0+/-1.5 %); details: HEK-293T, condition central nervous system disease; summary of the method: as §1
[9] = Positive allosteric modulator activity at GPR68 E160A mutant expressed in human HEK293T cells assessed as cAMP production in presence of H+ proton by Split-luciferase based luminescence counter analysis (reference value: 7.34+/-0.05); assay type: cell-based; details: HEK-293T; summary of the method: as §1
[10] = Positive allosteric modulator activity at GPR68 E160K mutant expressed in human HEK293T cells assessed as cAMP production in presence of H+ proton by Split-luciferase based luminescence counter analysis (reference value: 6.70+/-0.08); assay type: cell-based; details: HEK-293T; summary of the method: as §1
[11] = Positive allosteric modulator activity at GPR68 E160Q mutant expressed in human HEK293T cells assessed as cAMP production in presence of H+ proton by Split-luciferase based luminescence counter analysis (reference value: 6.83+/-0.09); assay type: cell-based; details: HEK-293T; summary of the method: as §1
[12] = Positive allosteric modulator activity at GPR68 R189M mutant expressed in human HEK293T cells assessed as cAMP production in presence of H+ proton by Split-luciferase based luminescence counter analysis (reference value: 6.71+/-0.03); assay type: cell-based; details: HEK-293T; summary of the method: as §1
[13] = Positive allosteric modulator activity at GPR68 H269F mutant expressed in human HEK293T cells assessed as cAMP production in presence of H+ proton by Split-luciferase based luminescence counter analysis (reference value: 5.75+/-0.03); assay type: cell-based; details: HEK-293T; summary of the method: as §1
[14] = Binding affinity to GPR68 E160A mutant expressed in human HEK293T cells assessed as cAMP production in presence of H+ proton by Split-luciferase based luminescence counter analysis; details: condition central nervous system disease; summary of the method: as §1
[15] = target: T1, G-protein coupled receptor 68 (Homo sapiens, UniProt Q15743); test: Positive allosteric modulator activity at GPR68 expressed in human HEK293T cells assessed as proton-mediated phosphatidylinositol hydrolysis on pH 8.4 at 10 uM incubated for 20 mins by TriLuxMicroBeta counter analysis; assay type: functional, cell-based; details: filed as positive allosteric modulator
T1 sequence (Q15743 whole entry): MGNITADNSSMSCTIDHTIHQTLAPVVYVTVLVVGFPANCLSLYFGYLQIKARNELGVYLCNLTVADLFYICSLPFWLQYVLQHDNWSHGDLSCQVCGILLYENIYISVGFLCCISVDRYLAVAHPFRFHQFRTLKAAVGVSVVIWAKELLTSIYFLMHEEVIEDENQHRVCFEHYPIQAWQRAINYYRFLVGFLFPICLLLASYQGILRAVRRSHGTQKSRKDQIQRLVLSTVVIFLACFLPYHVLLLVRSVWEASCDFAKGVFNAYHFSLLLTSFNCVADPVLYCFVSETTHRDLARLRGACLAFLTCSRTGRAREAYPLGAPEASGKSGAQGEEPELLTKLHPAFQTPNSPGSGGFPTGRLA
Summary of the method: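 GPR68-transfected HEK293-T cells labeled overnight with 3H-inositol (1 μCi/well) in inositol-free DMEM with 5% dialyzed FBS. Treated for 20 min at pH 8.4 in HBSS with 10 mM HEPES, 10 mM MES and 20 mM LiCl, compound at 10 μM. Extracted with 50 mM ice-cold formic acid, 30 min at 4°C. Captured on YSi beads and counted (cpm/well). n=3. 4-parameter logistic fit.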

Adenosine receptor A2a = Adenosine receptor A2a (Homo sapiens, UniProt P29274); test: Antagonist activity against A2A adenosine receptor (unknown origin) transfected in human HEK293T cells assessed as inhibition constant […] by luminescence counter analysis; assay type: functional, cell-based
Sequence of Adenosine receptor A2a (P29274 whole entry): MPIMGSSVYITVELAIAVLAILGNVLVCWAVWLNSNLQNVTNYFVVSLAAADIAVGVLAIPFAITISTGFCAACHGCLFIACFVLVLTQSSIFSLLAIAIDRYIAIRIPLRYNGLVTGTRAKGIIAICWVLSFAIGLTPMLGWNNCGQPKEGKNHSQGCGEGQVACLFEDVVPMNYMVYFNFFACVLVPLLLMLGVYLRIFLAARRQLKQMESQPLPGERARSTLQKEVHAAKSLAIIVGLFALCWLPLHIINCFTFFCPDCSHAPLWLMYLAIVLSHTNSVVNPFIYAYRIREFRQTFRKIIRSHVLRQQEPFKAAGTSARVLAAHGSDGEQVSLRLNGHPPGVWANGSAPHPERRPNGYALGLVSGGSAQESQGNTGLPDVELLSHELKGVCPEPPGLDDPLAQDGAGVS

[16] = target: 5-hydroxytryptamine receptor 2B (Homo sapiens, UniProt P41595); test: Antagonist activity against 5-HT2B […] receptor (unknown origin) transfected in human HEK293T cells assessed as inhibition constant incubated for 15 mins by luminescence counter analysis; assay type: functional, cell-based
Sequence of 5-hydroxytryptamine receptor 2B (P41595 whole entry): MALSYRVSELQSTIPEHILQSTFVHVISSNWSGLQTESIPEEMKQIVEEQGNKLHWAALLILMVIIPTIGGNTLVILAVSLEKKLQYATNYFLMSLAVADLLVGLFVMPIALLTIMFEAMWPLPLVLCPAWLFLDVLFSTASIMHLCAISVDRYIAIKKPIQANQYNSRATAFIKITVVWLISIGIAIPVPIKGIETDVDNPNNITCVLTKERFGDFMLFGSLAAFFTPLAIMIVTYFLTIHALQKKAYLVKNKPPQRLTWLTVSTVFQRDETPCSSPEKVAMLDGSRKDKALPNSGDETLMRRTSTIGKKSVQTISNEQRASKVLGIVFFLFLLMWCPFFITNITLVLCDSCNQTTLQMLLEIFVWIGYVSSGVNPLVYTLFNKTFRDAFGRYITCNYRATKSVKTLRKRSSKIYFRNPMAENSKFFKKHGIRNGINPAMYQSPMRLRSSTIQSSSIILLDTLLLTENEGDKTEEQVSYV

[17] = target: T1, G-protein coupled receptor 68; test: Positive allosteric modulator activity at HA-tagged GPR68 expressed in human HEK293T cells assessed as activation of PKA at pH 7.4 by immunoblotting analysis; assay type: cell-based; details: filed as positive allosteric modulator
Summary of the method: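 HEK293 cells stably expressing N-terminal HA-tagged human GPR68 (vector-only line as control), selected with 250 μg/ml G418. Confluent cells were switched to Hams-F12 at pH 8.0 or 7.4 for 1 h, then given vehicle or 50 μM compound for 10 min. Lysate immunoblots were probed for HA, total VASP, p-p42/p44 and β-actin, read with infrared-fluorophore secondaries.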

[18] = Toxicity in C57BL/6 mouse assessed as decreased contextual memory retrieval; details: in vivo
Summary of the method: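 Fear conditioning in wild-type and GPR68 KO C57BL/6J congenic mice. Training was 8 min: 3 pairings of a 30-s, 90 dB, 5 kHz tone with a 2-s, 0.6 mA foot shock. Context freezing scored at 24 h over 5 min; cue test at 48 h over 6 min. Freezing defined as no movement for 0.5 s. Compound 10 mg/kg in 10% Tween 80 or saline, 30 min before training. n=6–8 per group. Two-way ANOVA with Bonferroni post-hoc test.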

Mus musculus = species: Mus musculus; test: Antipsychotic activity against GPR68 knockout C57BL/6 mouse assessed as cued memory retrieval by Morris water maze test; assay type: functional, organism-based

EC50 [3]: 151 nM | EC50 [4]: 155 nM | EC50 [5]: 145 nM | Activity [15]: Active | Ki (Adenosine receptor A2a): 220 nM | Ki [16]: 736 nM | Activity [17]: Active
Compound: Nc1nc(NCc2ccccc2)nc(-c2ccccc2CO)n1 [Ogerin]
Emax at 10 µM [1]: 1.12% | Emax at 10 µM [2]: 1.35% | Emax [6]: 11.7% | Emax [7]: 42.6% | Emax [8]: 27.5% | EC50 [9]: 11.7 nM | EC50 [10]: 77.6 nM | EC50 [11]: 26.9 nM | EC50 [12]: 191 nM | EC50 [13]: 398 nM | pKb [14]: 4.67 | Activity [18]: Toxic | Activity (Mus musculus): inactive
